For orientation: MIC80 means an inhibitory concentration at the 80% level, which refers to growth in some studies and to a panel of isolates in others.

The subject of test [1] is Candida albicans. Nature of the test: Antifungal activity against Candida albicans SC5314 assessed as growth inhibition by automatic microplate reader analysis. In kind it is functional. A digest of the protocol:
(§1)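 Broth microdilution growth read by optical density at 630 nm on a microplate reader. MIC80 was taken as the first well showing roughly 80% growth reduction relative to the drug-free well.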

For another test, the system named is Candida parapsilosis. Nature of the test: Antifungal activity against Candida parapsilosis 22019 assessed as growth inhibition by automatic microplate reader analysis. The format is functional. Particulars: Lodderomyces parapsilosis. A digest of the protocol:
as §1

The next test deals with Aspergillus fumigatus. Nature of the test: Antifungal activity against Aspergillus fumigatus 07544 assessed as growth inhibition by automatic microplate reader analysis. In kind it is functional. A digest of the protocol:
as §1

In a further test the test system is MG-63. Nature of the test: Cytotoxicity against human MG63 cells assessed as growth inhibition by MTT assay. The format is functional, cell-based. The gist of the method: (§2)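 Modified MTT colorimetric assay on human lung adenocarcinoma A549 and human osteosarcoma MG63 cells, with adriamycin as the positive control.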
A general note: Tetrazolium dyes change colour on reduction, which living cells bring about.

In the next test the test system is A549. Kind of test: Cytotoxicity against human A549 cells assessed as growth inhibition by MTT assay. In kind it is functional, cell-based. The gist of the method:
as §2

The next test has as its system Cryptococcus neoformans. Nature of the test: Antifungal activity against Cryptococcus neoformans 32609 assessed as growth inhibition by automatic microplate reader analysis. In kind it is functional. A digest of the protocol: as §1
The test system of another test is Nannizzia gypsea. Kind of test: Antifungal activity against Microsporum gypseum Cmccfmza assessed as growth inhibition by automatic microplate reader analysis. In kind it is functional. A digest of the protocol:
as §1

The next test has as its system Nakaseomyces glabratus. Nature of the test: Antifungal activity against Candida glabrata 537 assessed as growth inhibition by automatic microplate reader analysis. In kind it is functional. The gist of the method: as §1
Test [2] has as its system Candida albicans. Nature of the test: Antifungal activity against Candida albicans Y0109 assessed as growth inhibition by automatic microplate reader analysis. The format is functional. The gist of the method:
as §1

A further test has as its system Trichophyton rubrum. Nature of the test: Antifungal activity against Trichophyton rubrum Cmccftla assessed as growth inhibition by automatic microplate reader analysis. The format is functional. A digest of the protocol: as §1

Active and inactive are the calls of the source. No cut-off for these calls is given here.

Consider `C[C@@H](O)/C=C/C=C/[C@H]1OC[C@H]2[C@@H](O)[C@@H](O)[C@H](O)C[C@@H]21`, for which the MIC80 in the test on Candida albicans [1], with Candida parapsilosis, in the test with Aspergillus fumigatus, with Cryptococcus neoformans, in the test with Nannizzia gypsea and in the test with Nakaseomyces glabratus was above 64 µg/mL in each case. Also, the MIC80 with Candida albicans [2] and in the test on Trichophyton rubrum was above 64 µg/mL in each case. In addition, the inhibition entry in the test with MG-63 and in the test with A549 was “inactive” each time.

On to `C/C=C/C=C/C=C/[C@H]1C[C@@H](O)C[C@H](O)[C@@H]1CO`, for which the MIC80 in the test with Candida albicans [1] was 16 µg/mL; in the test with Candida parapsilosis, 16 µg/mL; in the test on Aspergillus fumigatus, above 64 µg/mL; in the test on Cryptococcus neoformans, 8 µg/mL; with Nannizzia gypsea, 16 µg/mL; in the test with Nakaseomyces glabratus, 16 µg/mL. The figures for the MIC80 with Candida albicans [2] and in the test with Trichophyton rubrum were 16 µg/mL and 8 µg/mL, respectively. The inhibition entry in the test on MG-63 and in the test with A549 was “inactive” in each case.

On to `C/C=C/C=C/C=C/[C@H]1C[C@@H](O)[C@H](O)[C@H](O)[C@@H]1CO`, for which the MIC80 in the test on Candida albicans [1], in the test with Candida parapsilosis, with Aspergillus fumigatus, in the test on Cryptococcus neoformans, in the test with Nannizzia gypsea and with Nakaseomyces glabratus was above 64 µg/mL throughout. For the same compound, the figures for the MIC80 in the test with Candida albicans [2] and in the test on Trichophyton rubrum were 16 µg/mL and above 64 µg/mL, respectively. Besides, the inhibition entry with MG-63 and in the test on A549 was “inactive” each time.

Take `C/C=C/C=C/C=C/[C@H]1C[C@@H](O)[C@H](O)C(=O)[C@@H]1CO`: the MIC80 with Candida albicans [1] was 16 µg/mL; with Candida parapsilosis, 16 µg/mL; in the test with Aspergillus fumigatus it was above 64 µg/mL; with Cryptococcus neoformans it was 16 µg/mL; in the test on Nannizzia gypsea, above 64 µg/mL; with Nakaseomyces glabratus, 16 µg/mL. Moreover, the MIC80 in the test with Candida albicans [2] and with Trichophyton rubrum was 16 µg/mL in each case. The inhibition result with MG-63 and with A549 was “inactive” throughout.

Regarding `COc1cccc2c1C(=O)c1c(O)c3c(c(O)c1C2=O)C[C@@](O)(C(=O)CO)C[C@@H]3O[C@H]1C[C@H](N)[C@H](O)[C@H](C)O1` [DOXORUBICIN], the inhibition entry with MG-63 is “inactive”. Besides, the IC50 entry in the test with A549 is “Not Active”.

On to `OC(Cn1cncn1)(Cn1cncn1)c1ccc(F)cc1F` [FLUCONAZOLE], for which the MIC80 in the test on Candida albicans [1] was 0.25 µg/mL; with Candida parapsilosis, 1 µg/mL; in the test on Aspergillus fumigatus, above 64 µg/mL; with Cryptococcus neoformans, 1 µg/mL; with Nannizzia gypsea, 8 µg/mL; with Nakaseomyces glabratus, 2 µg/mL. In addition, the MIC80 was 0.25 µg/mL in the test with Candida albicans [2] and 1 µg/mL in the test on Trichophyton rubrum.

As to `CCC(C)n1ncn(-c2ccc(N3CCN(c4ccc(OCC5COC(Cn6cncn6)(c6ccc(Cl)cc6Cl)O5)cc4)CC3)cc2)c1=O` (configuration not stated) [ITRACONAZOLE], the MIC80 in the test on Candida albicans [1] was 4 µg/mL; in the test with Candida parapsilosis, 8 µg/mL; in the test on Aspergillus fumigatus it was 32 µg/mL; with Cryptococcus neoformans, 4 µg/mL; in the test on Nannizzia gypsea it was 4 µg/mL; in the test on Nakaseomyces glabratus, 2 µg/mL. The values for the MIC80 with Candida albicans [2] and in the test on Trichophyton rubrum were 4 µg/mL and 2 µg/mL, respectively.

Take `CC(=O)N1CCN(c2ccc(OCC3COC(Cn4ccnc4)(c4ccc(Cl)cc4Cl)O3)cc2)CC1` (configuration not stated) [KETOCONAZOLE]: the MIC80 with Candida albicans [1] was 0.125 µg/mL; in the test with Candida parapsilosis, 0.25 µg/mL; in the test on Aspergillus fumigatus it was 2 µg/mL; with Cryptococcus neoformans it was 0.25 µg/mL; in the test on Nannizzia gypsea, 0.125 µg/mL; in the test with Nakaseomyces glabratus, 0.125 µg/mL. Moreover, the MIC80 in the test on Candida albicans [2] and in the test with Trichophyton rubrum was 0.0625 µg/mL throughout.

Turning to `CN(C/C=C/C#CC(C)(C)C)Cc1cccc2ccccc12` [TERBINAFINE], the MIC80 turned out to be 64 µg/mL in the test on Candida albicans [1]; 8 µg/mL in the test with Candida parapsilosis; 4 µg/mL in the test on Aspergillus fumigatus; 8 µg/mL in the test with Cryptococcus neoformans; 0.25 µg/mL in the test on Nannizzia gypsea; 8 µg/mL in the test with Nakaseomyces glabratus. Also, the MIC80 was above 64 µg/mL in the test with Candida albicans [2] and 1 µg/mL with Trichophyton rubrum.

Turning to `C[C@@H](c1ncncc1F)[C@](O)(Cn1cncn1)c1ccc(F)cc1F` [VORICONAZOLE], the MIC80 in the test on Candida albicans [1] is 0.25 µg/mL; in the test on Candida parapsilosis, 2 µg/mL; in the test with Aspergillus fumigatus it was 4 µg/mL; in the test with Cryptococcus neoformans, 0.25 µg/mL; with Nannizzia gypsea it was 0.5 µg/mL; in the test with Nakaseomyces glabratus, 0.25 µg/mL. Moreover, the results for the MIC80 in the test with Candida albicans [2] and in the test with Trichophyton rubrum were 0.5 µg/mL and 0.125 µg/mL, respectively.

Source of the values: ChEMBL document CHEMBL3297710, “Polyhydroxy cyclohexanols from a Dendrodochium sp. fungus associated with the sea cucumber Holothuria nobilis Selenka” (J Nat Prod, 2014).
